Measurements from ChEMBL document CHEMBL1156107, “Synthesis of new alkylaminooxysterols with potent cell differentiating activities: identification of leads for the treatment of cancer and neurodegenerative diseases” (J Med Chem, 2009).
Active and inactive are the calls of the source. The rule behind the calls is not given here.

Key:
[1] = tested on: P19; assay: Induction of dendrite out growth in IL-4/GMCSF-stimulated mouse P19 cells assessed as dendrite length at 100 nM after 48 hrs by light microscopy; type: functional
[2] = tested on: U-937; assay: Induction of dendrite out growth in IL-4/GMCSF-stimulated human U937 cells assessed as dendrite length at 100 nM after 48 hrs by light microscopy; type: functional
How it was run: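 U937 cells at 1.1 × 10⁶ cells/mL were primed with 10 ng/mL PMA for 48 h in RPMI with 10% heat-inactivated serum. Adherent cells were then given 100 ng/mL IL-4 plus 100 ng/mL GM-CSF or 100 nM compound for 48 h. Dendrite length scored by light microscopy, from none to over 100 μm with a contact network.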

[3] = organism: Homo sapiens; assay: Plasma concentration healthy human; type: ADME, organism-based; settings: in vivo
[4] = tested on: U-937; assay: Cytotoxicity against human U937 cells after 3 days by trypan blue exclusion assay; type: functional, cell-based
How it was run: (§1)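 U937 and P19 cells treated with compound. Cell death scored by trypan blue exclusion, with cells scraped, suspended in 0.25% w/v trypan blue in PBS and counted in a Malassez cell. IC50 is the concentration giving 50% cytotoxicity.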

[5] = tested on: P19; assay: Cytotoxicity against mouse P19 cells after 3 days by trypan blue exclusion assay; type: functional, cell-based; how it was run: as §1
[6] = tested on: P19; assay: Cytotoxicity against mouse P19 cells up to 20 uM after 3 days by trypan blue exclusion assay; type: functional, cell-based; how it was run: as §1
[7] = tested on: U-937; assay: Cytotoxicity against human U937 cells up to 20 uM after 3 days by trypan blue exclusion assay; type: functional, cell-based; how it was run: as §1
[8] = tested on: U-87MG ATCC; assay: Cytotoxicity against human U87 cells after 72 hrs by trypan blue exclusion assay; type: functional, cell-based
How it was run: (§2)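 Cells were exposed for 72 h to the test agent at increasing concentrations from 10 nM to 20 μM, at 37 °C in humidified 5% CO2. Cells were scraped and resuspended in 0.25% w/v trypan blue in PBS, and dead cells were counted under a light microscope in a Malassez chamber. IC50 is the concentration giving 50% cytotoxicity. Values are mean ± SE of three independent experiments, each run in duplicate.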

[9] = tested on: NB-4; assay: Cytotoxicity against human NB4 cells after 72 hrs by trypan blue exclusion assay; type: functional, cell-based; how it was run: as §2
[10] = tested on: SK-MEL-28; assay: Cytotoxicity against human SK-MEL-28 cells after 72 hrs by trypan blue exclusion assay; type: functional, cell-based; how it was run: as §2
[11] = tested on: SK-N-SH; assay: Cytotoxicity against human SK-N-SH cells after 72 hrs by trypan blue exclusion assay; type: functional, cell-based; how it was run: as §2
[12] = tested on: SW-620; assay: Cytotoxicity against human SW620 cells after 72 hrs by trypan blue exclusion assay; type: functional, cell-based; how it was run: as §2
[13] = tested on: B16-F10; assay: Cytotoxicity against mouse B16F10 cells after 72 hrs by trypan blue exclusion assay; type: functional, cell-based; how it was run: as §2
[14] = tested on: P19; assay: Cytotoxicity against mouse P19 cells after 72 hrs by trypan blue exclusion assay; type: functional, cell-based; how it was run: as §2
[15] = tested on: N2a; assay: Cytotoxicity against mouse Neuro2a cells after 72 hrs by trypan blue exclusion assay; type: functional, cell-based; how it was run: as §2
[16] = tested on: A549; assay: Cytotoxicity against human A549 cells after 72 hrs by trypan blue exclusion assay; type: functional, cell-based; how it was run: as §2
[17] = tested on: U-937; assay: Cytotoxicity against human U937 cells after 72 hrs by trypan blue exclusion assay; type: functional, cell-based; how it was run: as §2
[18] = tested on: HCT-8; assay: Cytotoxicity against human HCT8 cells after 72 hrs by trypan blue exclusion assay; type: functional, cell-based; how it was run: as §2
[19] = tested on: TS/A; assay: Cytotoxicity against mouse TSA cells after 72 hrs by trypan blue exclusion assay; type: functional, cell-based; how it was run: as §2
[20] = tested on: SH-SY5Y; assay: Cytotoxicity against human SH-SY5Y cells after 72 hrs by trypan blue exclusion assay; type: functional, cell-based; how it was run: as §2
[21] = tested on: MCF7; assay: Cytotoxicity against human MCF7 cells after 72 hrs by trypan blue exclusion assay; type: functional, cell-based; how it was run: as §2
[22] = tested on: KG-1; assay: Cytotoxicity against human KG1 cells after 72 hrs by trypan blue exclusion assay; type: functional, cell-based; how it was run: as §2
[23] = tested on: MCF7; assay: Induction of human MCF7 cell differentiation assessed as stimulation of milk fat globulin expression at 5 uM after 48 hrs by immunocytochemistry; type: functional, cell-based
[24] = tested on: MCF7; assay: Induction of human MCF7 cell differentiation assessed as milk fat accumulation in intracytoplasmic vesicle at 5 uM after 48 hrs by Bligh and Dyer method; type: functional, cell-based
How it was run: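 MCF-7 cells (5 million) exposed to vehicle or compound for 48 h, washed three times in PBS. Lipids extracted by the Bligh and Dyer method and triglycerides quantified.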

[25] = tested on: MCF7; assay: Induction of human MCF7 cell differentiation assessed as lipid accumulation in intracytoplasmic vesicle at 5 uM after 48 hrs by oil red O staining-based light microscopy; type: functional
How it was run: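 MCF-7 cells on glass coverslips treated with drug, fixed in 3.7% paraformaldehyde for 1 h at room temperature, and stained with oil red O in 60% isopropanol with hematoxylin counterstain. Dye extracted with isopropanol and read at 510 nm, with control subtracted and the value normalized to SYBR green DNA stain.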

[26] = Homo sapiens, U-937, 72 h, read-out: IC50
[27] = Mus musculus, P19, 72 h, read-out: IC50

Row | Compound | Activity [1] | Activity [2] | IC50 ([4]; u-937) | IC50 ([5]; p19) | IC50 [4, 26] [µM] | IC50 [5, 27] [µM] | further results
1 | CC(C)CCC[C@@H](C)[C@H]1CC[C@H]2[C@@H]3C[C@@H]4O[C@@]45C[C@@H](O)CC[C@]5(C)[C@H]3CC[C@]12C | inactive | inactive | Not Active | Not Active | – | – | concentration [3]: 1 nM
2 | CC(C)CCC[C@@H](C)[C@H]1CC[C@H]2C3=C[C@@H](NCCCNCCCCNCCCN)[C@@]4(O)C[C@@H](O)CC[C@]4(C)[C@H]3CC[C@]12C | 10 um | <5 um | Not Active | Not Active | – | – | –
3 | C[C@]12CC[C@H]3[C@@H](C[C@@H]4O[C@@]45C[C@@H](O)CC[C@]35C)[C@@H]1CC[C@@H]2O | inactive | inactive | Not Active | Not Active | – | – | –
4 | CC(C)CCC[C@@H](C)[C@H]1CC[C@H]2[C@@H]3C[C@@H](NCCCCNCCCN)[C@@]4(O)C[C@@H](O)CC[C@]4(C)[C@H]3CC[C@]12C | 50 um | <5 um | Not Active | Not Active | – | – | Activity [6]: inactive; Activity [7]: inactive
5 | NCCc1c[nH]cn1 [HISTAMINE] | inactive | inactive | Not Active | Not Active | – | – | –
6 | NCCCNCCCCNCCCN [SPERMINE] | inactive | inactive | Not Active | Not Active | – | – | –
7 | C[C@]12CC[C@H]3[C@@H](C[C@@H](NCCc4c[nH]cn4)[C@@]4(O)C[C@@H](O)CC[C@]34C)[C@@H]1CC[C@@H]2O | inactive | inactive | – | – | 9.8 | 7.3 | –
8 | CC(C)CCC[C@@H](C)[C@H]1CC[C@H]2[C@@H]3CC=C4C[C@@H](O)CC[C@]4(C)[C@H]3CC[C@]12C [CHOLESTEROL] | inactive | inactive | Not Active | Not Active | – | – | –
9 | CC(C)CCC[C@@H](C)[C@H]1CC[C@H]2[C@@H]3C[C@@H](NCCCNCCCCN)[C@@]4(O)C[C@@H](O)CC[C@]4(C)[C@H]3CC[C@]12C | 50 um | <5 um | Not Active | Not Active | – | – | –
10 | CC[C@H](CC[C@@H](C)[C@H]1CC[C@H]2[C@@H]3C[C@@H](NCCc4c[nH]cn4)[C@@]4(O)C[C@@H](O)CC[C@]4(C)[C@H]3CC[C@]12C)C(C)C | 50 um | 50 um | – | – | 1.1 | 2.5 | –
11 | CC(C)CCC[C@@H](C)[C@H]1CC[C@H]2C3=C[C@@H](NCCCCN)[C@@]4(O)C[C@@H](O)CC[C@]4(C)[C@H]3CC[C@]12C | 50 um | 5 um | – | – | 2.6 | 2.8 | –
12 | CC(C)CCC[C@@H](C)[C@H]1CC[C@H]2[C@@H]3C[C@H]4O[C@]45C[C@@H](O)CC[C@]5(C)[C@H]3CC[C@]12C | inactive | inactive | Not Active | Not Active | – | – | concentration [3]: 1 nM
13 | CC(C)CCC[C@@H](C)[C@H]1CC[C@H]2[C@@H]3C[C@@H](n4cnc(CCN)c4)[C@@]4(O)C[C@@H](O)CC[C@]4(C)[C@H]3CC[C@]12C | <5 um | <5 um | – | – | 7.7 | 8.9 | Activity [8]: inactive; Activity [9]: inactive; Activity [10]: inactive; Activity [11]: inactive; Activity [12]: inactive; Activity [13]: inactive; Activity [14]: inactive; Activity [15]: inactive; Activity [16]: inactive; Activity [17]: inactive; Activity [18]: inactive; Activity [19]: inactive; Activity [20]: inactive; Activity [21]: inactive; Activity [22]: inactive
14 | CC(C)CCC[C@@H](C)[C@H]1CC[C@H]2C3=C[C@@H](NCCCCNCCCN)[C@@]4(O)C[C@@H](O)CC[C@]4(C)[C@H]3CC[C@]12C | 50 um | <5 um | Not Active | Not Active | – | – | –
15 | CC(C)CCC[C@@H](C)[C@H]1CC[C@H]2C3=C[C@@H](NCCc4c[nH]cn4)[C@@]4(O)C[C@@H](O)CC[C@]4(C)[C@H]3CC[C@]12C | 5 um | <5 um | – | – | 7.6 | 5.3 | –
16 | CCCC(=O)O[C@H]1CC[C@]2(C)[C@H]3CC[C@]4(C)[C@@H]([C@H](C)CCCC(C)C)CC[C@H]4[C@@H]3C[C@@H](NCCc3c[nH]cn3)[C@@]2(O)C1 | inactive | inactive | – | – | 8.2 | 9.4 | –
17 | CC(=O)O[C@H]1CC[C@]2(C)[C@H]3CC[C@]4(C)[C@@H]([C@H](C)CCCC(C)C)CC[C@H]4[C@@H]3C[C@@H]3O[C@@]32C1 | inactive | inactive | Not Active | Not Active | – | – | –
18 | NCCCCNCCCN [SPERMIDINE] | inactive | inactive | Not Active | Not Active | – | – | –
19 | CC/C(=C(\c1ccccc1)c1ccc(OCCN(C)C)cc1)c1ccccc1 | – | – | – | – | – | – | Activity [23]: Active; Activity [24]: Active; Activity [25]: Active
20 | CC(=O)O[C@H]1CC[C@]2(C)[C@H]3CC[C@]4(C)[C@@H]([C@H](C)CCCC(C)C)CC[C@H]4[C@@H]3C[C@@H](NCCc3c[nH]cn3)[C@@]2(O)C1 | 50 um | 50 um | – | – | 0.9 | 2.5 | –
21 | NCCCCN [PUTRESCINE] | inactive | inactive | Not Active | Not Active | – | – | –
22 | CC(C)CCC[C@@H](C)[C@H]1CC[C@H]2[C@@H]3C[C@@H](NCCCNCCCCNCCCN)[C@@]4(O)C[C@@H](O)CC[C@]4(C)[C@H]3CC[C@]12C | 10 um | <5 um | Not Active | Not Active | – | – | –
23 | CCCC(=O)O[C@H]1CC[C@]2(C)[C@H]3CC[C@]4(C)[C@@H]([C@H](C)CCCC(C)C)CC[C@H]4[C@@H]3C[C@@H]3O[C@@]32C1 | inactive | inactive | Not Active | Not Active | – | – | –
24 | CC[C@H](CC[C@@H](C)[C@H]1CC[C@H]2[C@@H]3C[C@@H]4O[C@@]45C[C@@H](O)CC[C@]5(C)[C@H]3CC[C@]12C)C(C)C | inactive | inactive | Not Active | Not Active | – | – | –
25 | CC(C)CCC[C@@H](C)[C@H]1CC[C@H]2C3=C[C@@H]4O[C@@]45C[C@@H](O)CC[C@]5(C)[C@H]3CC[C@]12C | inactive | inactive | Not Active | Not Active | – | – | –
26 | CC(C)CCC[C@@H](C)[C@H]1CC[C@H]2[C@@H]3C[C@@H](NCCCCN)[C@@]4(O)C[C@@H](O)CC[C@]4(C)[C@H]3CC[C@]12C | 10 um | 5 um | – | – | 2.1 | 2.6 | –
